Test results published in ChEMBL document CHEMBL4689842, “EUbOPEN Chemogenomics Library wave 1” (2021).

Test system: U2OS
Experiment: Multiplex assay against U2OS
Format: toxicity, cell-based
Conditions: human
How it was run: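 Tubulin, mitochondrial-mass and membrane-permeability phenotypes are per cents of healthy-nucleus cells. Cells were gated by CellPathfinder machine learning into Hoechst high-intensity objects or normal cells, normal cells into healthy, pyknosed or fragmented nuclei, and pyknosed cells into mitotic or apoptotic. Before that, live cells stained at seeding with Hoechst33342, BioTracker Green Microtubule Cytoskeleton Dye, MitoTracker Red and Annexin V Alexa Fluor 680 were imaged on a CQ1 microscope at 37°C and 5% CO2 after compound addition.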

[1] = 12 h, 1 µM, compound concentration 1 uM, replicate 1
[2] = 12 h, 1 µM, compound concentration 1 uM, replicate 2
[3] = 12 h, 10 µM, compound concentration 10 uM, replicate 1
[4] = 12 h, 10 µM, compound concentration 10 uM, replicate 2
[5] = 24 h, 1 µM, compound concentration 1 uM, replicate 1
[6] = 24 h, 1 µM, compound concentration 1 uM, replicate 2
[7] = 24 h, 10 µM, compound concentration 10 uM, replicate 1
[8] = 24 h, 10 µM, compound concentration 10 uM, replicate 2
[9] = 48 h, 1 µM, compound concentration 1 uM, replicate 1
[10] = 48 h, 1 µM, compound concentration 1 uM, replicate 2
[11] = 48 h, 10 µM, compound concentration 10 uM, replicate 1
[12] = 48 h, 10 µM, compound concentration 10 uM, replicate 2

COc1cc2ncn(-c3cc(OCc4ccccc4C(F)(F)F)c(C(N)=O)s3)c2cc1OC [GW843682X]
Population Apoptotic (%) [1]: 54%
Population Fragmented Nuclei (%) [1]: 15%
Population Healthy Nuclei (%) [1]: 78%
Population Hoechst High Intensity Objects (%) [1]: 7%
Population Membrane Permeable-Phenotype (%) [1]: 12%
Population Mitochondria Different-Phenotype (%) [1]: 17%
Population Mitotic Cells (%) [1]: 45%
Population Normal (%) [1]: 92%
Population Pyknosed Nuclei (%) [1]: 6%
Population Tubulin-Different-Phenotype (%) [1]: 28%
Total Cell Count [1]: 170
Population Apoptotic (%) [2]: 50%
Population Fragmented Nuclei (%) [2]: 9%
Population Healthy Nuclei (%) [2]: 80%
Population Hoechst High Intensity Objects (%) [2]: 10%
Population Mitochondria Different-Phenotype (%) [2]: 10%
Population Mitotic Cells (%) [2]: 50%
Population Normal (%) [2]: 89%
Population Pyknosed Nuclei (%) [2]: 9%
Population Tubulin-Different-Phenotype (%) [2]: 20%
Total Cell Count [2]: 83
Population Apoptotic (%) [3]: 54%
Population Fragmented Nuclei (%) [3]: 12%
Population Healthy Nuclei (%) [3]: 71%
Population Hoechst High Intensity Objects (%) [3]: 13%
Population Membrane Permeable-Phenotype (%) [3]: 28%
Population Mitochondria Different-Phenotype (%) [3]: 83%
Population Mitotic Cells (%) [3]: 45%
Population Normal (%) [3]: 86%
Population Pyknosed Nuclei (%) [3]: 15%
Population Tubulin-Different-Phenotype (%) [3]: 97%
Total Cell Count [3]: 185
Population Apoptotic (%) [4]: 50%
Population Fragmented Nuclei (%) [4]: 13%
Population Healthy Nuclei (%) [4]: 75%
Population Hoechst High Intensity Objects (%) [4]: 6%
Population Membrane Permeable-Phenotype (%) [4]: 25%
Population Mitochondria Different-Phenotype (%) [4]: 88%
Population Mitotic Cells (%) [4]: 50%
Population Normal (%) [4]: 93%
Population Pyknosed Nuclei (%) [4]: 11%
Population Tubulin-Different-Phenotype (%) [4]: 98%
Total Cell Count [4]: 68
Population Apoptotic (%) [5]: 62%
Population Fragmented Nuclei (%) [5]: 14%
Population Healthy Nuclei (%) [5]: 76%
Population Hoechst High Intensity Objects (%) [5]: 3%
Population Mitochondria Different-Phenotype (%) [5]: 22%
Population Mitotic Cells (%) [5]: 37%
Population Normal (%) [5]: 96%
Population Pyknosed Nuclei (%) [5]: 8%
Population Tubulin-Different-Phenotype (%) [5]: 20%
Total Cell Count [5]: 166
Population Apoptotic (%) [6]: 55%
Population Fragmented Nuclei (%) [6]: 11%
Population Healthy Nuclei (%) [6]: 74%
Population Hoechst High Intensity Objects (%) [6]: 5%
Population Membrane Permeable-Phenotype (%) [6]: 10%
Population Mitochondria Different-Phenotype (%) [6]: 19%
Population Mitotic Cells (%) [6]: 44%
Population Normal (%) [6]: 94%
Population Pyknosed Nuclei (%) [6]: 14%
Population Tubulin-Different-Phenotype (%) [6]: 17%
Total Cell Count [6]: 85
Population Apoptotic (%) [7]: 51%
Population Fragmented Nuclei (%) [7]: 14%
Population Healthy Nuclei (%) [7]: 66%
Population Hoechst High Intensity Objects (%) [7]: 9%
Population Membrane Permeable-Phenotype (%) [7]: 42%
Population Mitochondria Different-Phenotype (%) [7]: 90%
Population Mitotic Cells (%) [7]: 48%
Population Normal (%) [7]: 90%
Population Pyknosed Nuclei (%) [7]: 18%
Population Tubulin-Different-Phenotype (%) [7]: 98%
Total Cell Count [7]: 190
Population Apoptotic (%) [8]: 50%
Population Fragmented Nuclei (%) [8]: 13%
Population Healthy Nuclei (%) [8]: 69%
Population Membrane Permeable-Phenotype (%) [8]: 41%
Population Mitochondria Different-Phenotype (%) [8]: 91%
Population Mitotic Cells (%) [8]: 50%
Population Pyknosed Nuclei (%) [8]: 17%
Population Tubulin-Different-Phenotype (%) [8]: 97%
Total Cell Count [8]: 67
Population Apoptotic (%) [9]: 71%
Population Fragmented Nuclei (%) [9]: 16%
Population Healthy Nuclei (%) [9]: 66%
Population Hoechst High Intensity Objects (%) [9]: 8%
Population Membrane Permeable-Phenotype (%) [9]: 16%
Population Mitochondria Different-Phenotype (%) [9]: 33%
Population Mitotic Cells (%) [9]: 28%
Population Normal (%) [9]: 91%
Population Pyknosed Nuclei (%) [9]: 16%
Population Tubulin-Different-Phenotype (%) [9]: 18%
Total Cell Count [9]: 160
Population Apoptotic (%) [10]: 62%
Population Fragmented Nuclei (%) [10]: 9%
Population Healthy Nuclei (%) [10]: 79%
Population Hoechst High Intensity Objects (%) [10]: 6%
Population Membrane Permeable-Phenotype (%) [10]: 27%
Population Mitochondria Different-Phenotype (%) [10]: 37%
Population Mitotic Cells (%) [10]: 37%
Population Normal (%) [10]: 93%
Population Pyknosed Nuclei (%) [10]: 10%
Population Tubulin-Different-Phenotype (%) [10]: 34%
Total Cell Count [10]: 91
Population Apoptotic (%) [11]: 78%
Population Fragmented Nuclei (%) [11]: 17%
Population Healthy Nuclei (%) [11]: 53%
Population Hoechst High Intensity Objects (%) [11]: 9%
Population Membrane Permeable-Phenotype (%) [11]: 71%
Population Mitochondria Different-Phenotype (%) [11]: 93%
Population Mitotic Cells (%) [11]: 21%
Population Normal (%) [11]: 90%
Population Pyknosed Nuclei (%) [11]: 29%
Population Tubulin-Different-Phenotype (%) [11]: 97%
Total Cell Count [11]: 187
Population Apoptotic (%) [12]: 71%
Population Fragmented Nuclei (%) [12]: 18%
Population Healthy Nuclei (%) [12]: 62%
Population Hoechst High Intensity Objects (%) [12]: 6%
Population Membrane Permeable-Phenotype (%) [12]: 68%
Population Mitochondria Different-Phenotype (%) [12]: 88%
Population Mitotic Cells (%) [12]: 28%
Population Normal (%) [12]: 93%
Population Pyknosed Nuclei (%) [12]: 19%
Total Cell Count [12]: 78
